# Experimental data: the M2OR odorant receptor database
# Columns and labels:
# Conditions in all cases: stereoisomer not certain
# OR1A1 (Homo sapiens) = target: T1, OR1A1 (Homo sapiens) (UniProt Q9P1Q5)
# T1 sequence (whole entry): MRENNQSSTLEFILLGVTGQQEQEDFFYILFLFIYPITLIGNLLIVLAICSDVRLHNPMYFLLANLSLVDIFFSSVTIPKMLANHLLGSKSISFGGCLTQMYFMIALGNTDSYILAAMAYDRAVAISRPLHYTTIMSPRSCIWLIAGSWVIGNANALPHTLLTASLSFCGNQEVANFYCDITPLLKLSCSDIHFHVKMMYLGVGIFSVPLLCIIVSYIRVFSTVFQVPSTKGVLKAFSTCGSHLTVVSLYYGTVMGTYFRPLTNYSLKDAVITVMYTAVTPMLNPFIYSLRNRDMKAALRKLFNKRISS
# Summary of the method: (§1)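 Assay methods differ from source to source, frequently being transient luciferase assays in mammalian cell lines. For each receptor–molecule pair, the label responsive (active) applies when the original authors judged the measured signal statistically different from baseline, and non-responsive (inactive) applies otherwise.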
# OR13A1 (Homo sapiens) = OR13A1 (Homo sapiens) (UniProt Q8NGR1)
# Summary of the method: as §1
# OR13C2 (Homo sapiens) = OR13C2 (Homo sapiens) (UniProt Q8NGS9)
# Chain of OR13C2 (Homo sapiens) (Q8NGS9 whole entry): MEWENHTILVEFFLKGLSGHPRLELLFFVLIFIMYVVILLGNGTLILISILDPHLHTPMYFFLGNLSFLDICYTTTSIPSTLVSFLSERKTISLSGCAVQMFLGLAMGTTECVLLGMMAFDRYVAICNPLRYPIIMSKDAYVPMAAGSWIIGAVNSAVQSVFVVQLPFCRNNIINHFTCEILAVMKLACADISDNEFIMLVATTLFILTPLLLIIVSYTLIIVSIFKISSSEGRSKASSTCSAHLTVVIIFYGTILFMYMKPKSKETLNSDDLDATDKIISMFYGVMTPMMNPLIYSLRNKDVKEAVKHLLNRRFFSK
# Summary of the method: as §1
# OR13C3 (Homo sapiens) = OR13C3 (Homo sapiens) (UniProt Q8NGS6)
# Chain of OR13C3 (Homo sapiens) (Q8NGS6 whole entry): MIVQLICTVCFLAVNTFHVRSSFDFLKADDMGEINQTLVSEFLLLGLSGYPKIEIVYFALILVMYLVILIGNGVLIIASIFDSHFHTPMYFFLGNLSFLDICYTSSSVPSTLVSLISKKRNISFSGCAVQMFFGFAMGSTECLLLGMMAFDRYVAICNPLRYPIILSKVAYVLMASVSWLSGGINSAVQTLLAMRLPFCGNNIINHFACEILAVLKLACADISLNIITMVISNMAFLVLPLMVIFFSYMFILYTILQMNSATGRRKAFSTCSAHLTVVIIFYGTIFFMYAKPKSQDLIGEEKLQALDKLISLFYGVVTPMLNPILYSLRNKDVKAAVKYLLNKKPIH
# Summary of the method: as §1
# OR13C4 (Homo sapiens) = OR13C4 (Homo sapiens) (UniProt Q8NGS5)
# Summary of the method: as §1
# OR13C5 (Homo sapiens) = OR13C5 (Homo sapiens) (UniProt Q8NGS8)
# Chain of OR13C5 (Homo sapiens) (Q8NGS8 whole entry): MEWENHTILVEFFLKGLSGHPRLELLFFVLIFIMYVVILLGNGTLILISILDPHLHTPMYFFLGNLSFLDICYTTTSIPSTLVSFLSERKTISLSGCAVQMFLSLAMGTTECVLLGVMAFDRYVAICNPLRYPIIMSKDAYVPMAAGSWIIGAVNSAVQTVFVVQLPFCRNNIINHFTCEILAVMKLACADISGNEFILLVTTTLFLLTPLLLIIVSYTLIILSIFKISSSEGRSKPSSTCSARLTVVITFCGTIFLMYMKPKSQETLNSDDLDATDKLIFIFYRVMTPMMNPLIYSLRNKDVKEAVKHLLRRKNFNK
# Summary of the method: as §1
# OR13C7 (Homo sapiens) = OR13C7 (Homo sapiens) (UniProt P0DN81)
# Summary of the method: as §1
# OR13C8 (Homo sapiens) = OR13C8 (Homo sapiens) (UniProt Q8NGS7)
# Chain of OR13C8 (Homo sapiens) (Q8NGS7 whole entry): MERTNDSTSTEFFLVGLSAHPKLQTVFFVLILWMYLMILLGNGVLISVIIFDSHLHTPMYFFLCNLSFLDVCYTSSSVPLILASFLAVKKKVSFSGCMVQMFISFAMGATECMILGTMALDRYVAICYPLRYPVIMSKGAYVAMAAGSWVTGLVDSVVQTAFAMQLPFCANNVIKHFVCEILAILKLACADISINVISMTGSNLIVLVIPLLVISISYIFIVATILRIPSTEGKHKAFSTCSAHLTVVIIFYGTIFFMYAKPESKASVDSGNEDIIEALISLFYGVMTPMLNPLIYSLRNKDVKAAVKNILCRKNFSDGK
# Summary of the method: as §1
# OR13C9 (Homo sapiens) = OR13C9 (Homo sapiens) (UniProt Q8NGT0)
# Chain of OR13C9 (Homo sapiens) (Q8NGT0 whole entry): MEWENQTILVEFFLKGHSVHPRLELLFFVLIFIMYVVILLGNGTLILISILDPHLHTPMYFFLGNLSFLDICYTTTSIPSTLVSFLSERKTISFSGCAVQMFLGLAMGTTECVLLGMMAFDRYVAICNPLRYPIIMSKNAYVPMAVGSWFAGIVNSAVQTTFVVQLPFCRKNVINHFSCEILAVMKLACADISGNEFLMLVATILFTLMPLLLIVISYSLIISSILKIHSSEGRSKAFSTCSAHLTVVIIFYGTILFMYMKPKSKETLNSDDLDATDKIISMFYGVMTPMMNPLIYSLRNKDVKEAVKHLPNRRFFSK
# Summary of the method: as §1
# OR13D1 (Homo sapiens) = OR13D1 (Homo sapiens) (UniProt Q8NGV5)
# Chain of OR13D1 (Homo sapiens) (Q8NGV5 whole entry): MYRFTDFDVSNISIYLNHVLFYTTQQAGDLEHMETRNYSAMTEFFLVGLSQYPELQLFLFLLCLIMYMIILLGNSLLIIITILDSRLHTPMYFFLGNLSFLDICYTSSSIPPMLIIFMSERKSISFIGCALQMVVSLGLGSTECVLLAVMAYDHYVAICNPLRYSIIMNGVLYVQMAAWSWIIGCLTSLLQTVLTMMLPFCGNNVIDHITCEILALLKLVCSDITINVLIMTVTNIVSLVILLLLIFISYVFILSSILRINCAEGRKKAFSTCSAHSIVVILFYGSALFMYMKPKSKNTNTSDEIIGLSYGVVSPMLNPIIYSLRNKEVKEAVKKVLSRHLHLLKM
# Summary of the method: as §1
# OR13F1 (Homo sapiens) = OR13F1 (Homo sapiens) (UniProt Q8NGS4)
# Chain of OR13F1 (Homo sapiens) (Q8NGS4 whole entry): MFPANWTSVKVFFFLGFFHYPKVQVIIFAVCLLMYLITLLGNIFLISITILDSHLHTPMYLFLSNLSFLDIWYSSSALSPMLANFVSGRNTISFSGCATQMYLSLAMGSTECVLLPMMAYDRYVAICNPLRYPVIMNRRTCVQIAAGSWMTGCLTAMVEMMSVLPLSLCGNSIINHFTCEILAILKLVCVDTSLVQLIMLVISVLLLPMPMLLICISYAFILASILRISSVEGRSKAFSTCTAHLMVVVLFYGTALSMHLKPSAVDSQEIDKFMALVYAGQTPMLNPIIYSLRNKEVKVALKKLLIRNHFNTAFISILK
# Summary of the method: as §1
# OR13G1 (Homo sapiens) = OR13G1 (Homo sapiens) (UniProt Q8NGZ3)
# Chain of OR13G1 (Homo sapiens) (Q8NGZ3 whole entry): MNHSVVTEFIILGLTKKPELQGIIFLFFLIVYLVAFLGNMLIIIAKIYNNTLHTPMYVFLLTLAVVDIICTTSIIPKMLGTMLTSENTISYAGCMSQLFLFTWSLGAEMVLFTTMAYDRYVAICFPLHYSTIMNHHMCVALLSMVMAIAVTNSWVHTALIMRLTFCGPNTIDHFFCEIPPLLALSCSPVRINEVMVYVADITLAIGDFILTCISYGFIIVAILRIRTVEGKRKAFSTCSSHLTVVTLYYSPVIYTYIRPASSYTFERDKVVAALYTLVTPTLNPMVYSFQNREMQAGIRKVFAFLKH
# Summary of the method: as §1
# OR13H1 (Homo sapiens) = OR13H1 (Homo sapiens) (UniProt Q8NG92)
# Chain of OR13H1 (Homo sapiens) (Q8NG92 whole entry): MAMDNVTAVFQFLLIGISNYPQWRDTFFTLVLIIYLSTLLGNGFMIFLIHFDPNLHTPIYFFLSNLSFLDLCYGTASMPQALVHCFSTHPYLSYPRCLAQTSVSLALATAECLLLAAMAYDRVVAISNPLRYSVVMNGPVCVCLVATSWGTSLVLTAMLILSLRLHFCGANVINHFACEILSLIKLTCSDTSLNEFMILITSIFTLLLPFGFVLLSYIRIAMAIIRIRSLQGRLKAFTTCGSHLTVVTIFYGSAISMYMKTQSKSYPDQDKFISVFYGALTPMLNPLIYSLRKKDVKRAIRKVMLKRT
# Summary of the method: as §1
# OR13J1 (Homo sapiens) = OR13J1 (Homo sapiens) (UniProt Q8NGT2)
# Chain of OR13J1 (Homo sapiens) (Q8NGT2 whole entry): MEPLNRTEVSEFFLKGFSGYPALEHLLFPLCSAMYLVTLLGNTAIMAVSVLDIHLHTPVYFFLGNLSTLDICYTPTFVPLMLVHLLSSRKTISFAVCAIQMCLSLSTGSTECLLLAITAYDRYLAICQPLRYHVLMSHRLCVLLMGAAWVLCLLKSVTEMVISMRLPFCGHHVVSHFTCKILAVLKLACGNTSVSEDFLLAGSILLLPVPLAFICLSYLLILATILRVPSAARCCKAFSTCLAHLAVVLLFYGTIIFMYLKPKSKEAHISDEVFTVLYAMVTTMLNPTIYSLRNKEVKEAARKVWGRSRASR
# Summary of the method: as §1
# OR14A16 (Homo sapiens) = OR14A16 (Homo sapiens) (UniProt Q8NHC5)
# Chain of OR14A16 (Homo sapiens) (Q8NHC5 whole entry): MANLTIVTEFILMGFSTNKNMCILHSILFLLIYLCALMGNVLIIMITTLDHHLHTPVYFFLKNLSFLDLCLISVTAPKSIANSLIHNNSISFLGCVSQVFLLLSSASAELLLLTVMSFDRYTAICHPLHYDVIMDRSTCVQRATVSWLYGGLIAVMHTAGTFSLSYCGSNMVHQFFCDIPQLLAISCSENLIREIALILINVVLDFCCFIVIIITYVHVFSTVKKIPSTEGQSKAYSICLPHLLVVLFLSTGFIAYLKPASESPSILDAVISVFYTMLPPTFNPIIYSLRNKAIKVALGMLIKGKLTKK
# Summary of the method: as §1
# OR14A2 (Homo sapiens) = OR14A2 (Homo sapiens) (UniProt Q96R54)
# Chain of OR14A2 (Homo sapiens) (Q96R54 whole entry): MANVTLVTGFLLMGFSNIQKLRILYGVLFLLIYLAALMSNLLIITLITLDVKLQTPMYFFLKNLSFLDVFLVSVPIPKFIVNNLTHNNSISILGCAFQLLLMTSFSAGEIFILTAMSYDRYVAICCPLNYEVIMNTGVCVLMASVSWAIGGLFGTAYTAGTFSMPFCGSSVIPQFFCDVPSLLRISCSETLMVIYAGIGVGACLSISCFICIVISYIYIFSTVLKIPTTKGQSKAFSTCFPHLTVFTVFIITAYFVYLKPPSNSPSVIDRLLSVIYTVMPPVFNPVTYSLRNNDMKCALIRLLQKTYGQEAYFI
# Summary of the method: as §1
# OR14C36 (Homo sapiens) = OR14C36 (Homo sapiens) (UniProt Q8NHC7)
# Chain of OR14C36 (Homo sapiens) (Q8NHC7 whole entry): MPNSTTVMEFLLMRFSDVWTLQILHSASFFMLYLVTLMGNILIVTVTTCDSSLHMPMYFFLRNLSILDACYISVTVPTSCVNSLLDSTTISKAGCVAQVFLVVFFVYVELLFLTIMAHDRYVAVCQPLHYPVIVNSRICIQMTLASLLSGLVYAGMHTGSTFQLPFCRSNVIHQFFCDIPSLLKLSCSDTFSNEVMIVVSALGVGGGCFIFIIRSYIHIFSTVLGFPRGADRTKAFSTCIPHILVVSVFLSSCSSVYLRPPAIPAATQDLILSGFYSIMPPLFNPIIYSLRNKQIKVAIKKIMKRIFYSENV
# Summary of the method: as §1
# OR14I1 (Homo sapiens) = OR14I1 (Homo sapiens) (UniProt A6ND48)
# Chain of OR14I1 (Homo sapiens) (A6ND48 whole entry): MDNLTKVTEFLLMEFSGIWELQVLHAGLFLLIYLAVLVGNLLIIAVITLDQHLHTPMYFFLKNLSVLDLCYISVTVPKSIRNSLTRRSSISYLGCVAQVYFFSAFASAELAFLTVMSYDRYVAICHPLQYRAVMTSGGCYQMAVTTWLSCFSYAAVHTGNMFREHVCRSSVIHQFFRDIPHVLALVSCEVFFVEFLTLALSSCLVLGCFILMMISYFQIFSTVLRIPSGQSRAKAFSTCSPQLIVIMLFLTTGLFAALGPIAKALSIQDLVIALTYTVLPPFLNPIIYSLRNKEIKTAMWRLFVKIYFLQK
# Summary of the method: as §1
# OR14J1 (Homo sapiens) = OR14J1 (Homo sapiens) (UniProt Q9UGF5)
# Chain of OR14J1 (Homo sapiens) (Q9UGF5 whole entry): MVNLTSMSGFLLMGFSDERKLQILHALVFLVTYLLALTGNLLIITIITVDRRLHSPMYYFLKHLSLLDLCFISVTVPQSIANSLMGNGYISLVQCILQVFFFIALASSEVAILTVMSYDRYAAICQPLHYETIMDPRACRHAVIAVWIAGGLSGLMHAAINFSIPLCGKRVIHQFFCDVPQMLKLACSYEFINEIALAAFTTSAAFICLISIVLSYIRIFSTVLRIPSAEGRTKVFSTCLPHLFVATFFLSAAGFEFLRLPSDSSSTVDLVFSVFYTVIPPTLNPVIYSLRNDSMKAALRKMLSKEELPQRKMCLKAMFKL
# Summary of the method: as §1
# OR14K1 (Homo sapiens) = OR14K1 (Homo sapiens) (UniProt Q8NGZ2)
# Summary of the method: as §1
compound,measurement,setting,value
Cc1ccc(O)c(C)c1,odorant receptor agonist call,OR1A1 (Homo sapiens),inactive
Cc1ccccc1O,odorant receptor agonist call,OR1A1 (Homo sapiens),inactive
CCC(Br)C(=O)O (stereo not drawn),odorant receptor agonist call,OR1A1 (Homo sapiens),inactive
SCc1ccco1,odorant receptor agonist call,OR1A1 (Homo sapiens),inactive
CCOC(=O)Cc1ccccc1,odorant receptor agonist call,OR1A1 (Homo sapiens),active
COc1ccc(C=O)cc1,odorant receptor agonist call,OR1A1 (Homo sapiens),inactive
O=c1cc(O)c2ccccc2o1,odorant receptor agonist call,OR1A1 (Homo sapiens),inactive
Cc1c([N+](=O)[O-])c(C)c([N+](=O)[O-])c(C(C)(C)C)c1[N+](=O)[O-],odorant receptor agonist call,OR13A1 (Homo sapiens),inactive
same,odorant receptor agonist call,OR13C2 (Homo sapiens),inactive
same,odorant receptor agonist call,OR13C3 (Homo sapiens),inactive
same,odorant receptor agonist call,OR13C4 (Homo sapiens),inactive
same,odorant receptor agonist call,OR13C5 (Homo sapiens),inactive
same,odorant receptor agonist call,OR13C7 (Homo sapiens),inactive
same,odorant receptor agonist call,OR13C8 (Homo sapiens),inactive
same,odorant receptor agonist call,OR13C9 (Homo sapiens),inactive
same,odorant receptor agonist call,OR13D1 (Homo sapiens),inactive
same,odorant receptor agonist call,OR13F1 (Homo sapiens),inactive
same,odorant receptor agonist call,OR13G1 (Homo sapiens),inactive
same,odorant receptor agonist call,OR13H1 (Homo sapiens),inactive
same,odorant receptor agonist call,OR13J1 (Homo sapiens),inactive
same,odorant receptor agonist call,OR14A16 (Homo sapiens),inactive
same,odorant receptor agonist call,OR14A2 (Homo sapiens),inactive
same,odorant receptor agonist call,OR14C36 (Homo sapiens),inactive
same,odorant receptor agonist call,OR14I1 (Homo sapiens),inactive
same,odorant receptor agonist call,OR14J1 (Homo sapiens),inactive
same,odorant receptor agonist call,OR14K1 (Homo sapiens),inactive
same,odorant receptor agonist call,OR1A1 (Homo sapiens),active
ClC=CCl,odorant receptor agonist call,OR1A1 (Homo sapiens),inactive
CC(C=O)Cc1ccc2c(c1)OCO2 (stereo not drawn),odorant receptor agonist call,OR1A1 (Homo sapiens),active
CCCC(Br)C(=O)O (stereo not drawn),odorant receptor agonist call,OR1A1 (Homo sapiens),inactive
O=C(O)Cc1ccccc1,odorant receptor agonist call,OR1A1 (Homo sapiens),inactive
CSSC,odorant receptor agonist call,OR1A1 (Homo sapiens),inactive
CCCCC(Br)C(=O)O (stereo not drawn),odorant receptor agonist call,OR1A1 (Homo sapiens),inactive
O=C([O-])Cc1ccccc1,odorant receptor agonist call,OR1A1 (Homo sapiens),inactive
CCCCCCC(Br)C(=O)O (stereo not drawn),odorant receptor agonist call,OR1A1 (Homo sapiens),inactive
C=CCSSCC=C,odorant receptor agonist call,OR1A1 (Homo sapiens),inactive
C=CCc1ccc(OC)cc1,odorant receptor agonist call,OR1A1 (Homo sapiens),active
C=CCc1ccccc1,odorant receptor agonist call,OR1A1 (Homo sapiens),inactive
C=CCOC(=O)Cc1ccccc1,odorant receptor agonist call,OR13A1 (Homo sapiens),inactive
same,odorant receptor agonist call,OR13C2 (Homo sapiens),inactive
same,odorant receptor agonist call,OR13C3 (Homo sapiens),inactive
same,odorant receptor agonist call,OR13C4 (Homo sapiens),inactive
same,odorant receptor agonist call,OR13C5 (Homo sapiens),inactive
same,odorant receptor agonist call,OR13C8 (Homo sapiens),inactive
same,odorant receptor agonist call,OR13C9 (Homo sapiens),inactive
same,odorant receptor agonist call,OR13D1 (Homo sapiens),inactive
same,odorant receptor agonist call,OR13F1 (Homo sapiens),inactive
same,odorant receptor agonist call,OR13G1 (Homo sapiens),inactive
same,odorant receptor agonist call,OR13H1 (Homo sapiens),inactive
same,odorant receptor agonist call,OR13J1 (Homo sapiens),inactive
same,odorant receptor agonist call,OR14A16 (Homo sapiens),inactive
same,odorant receptor agonist call,OR14A2 (Homo sapiens),inactive
same,odorant receptor agonist call,OR14C36 (Homo sapiens),inactive
same,odorant receptor agonist call,OR14I1 (Homo sapiens),inactive
same,odorant receptor agonist call,OR14J1 (Homo sapiens),inactive
same,odorant receptor agonist call,OR14K1 (Homo sapiens),inactive
same,odorant receptor agonist call,OR1A1 (Homo sapiens),active
CCC1CCC(=O)O1 (stereo not drawn),odorant receptor agonist call,OR1A1 (Homo sapiens),inactive
